Measurements reported in the array DNA melting data of Ke et al. (doi:10.1101/2024.01.08.574731).

Experiments:
[1] = melting temperature; fluorescence melt of hairpins on a sequencing array, two-state fit, raised by 9.35 °C to match UV melts; conditions: sodium 0.088 M
Summary of the method: (§1)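 Melting temperature and folding enthalpy were obtained by bootstrapped two-state fitting. Fits used Cy3 fluorescence of library hairpins with annealed Cy3 and quencher oligos on a sequenced MiSeq flow cell, imaged in 50 mM Na-HEPES pH 8.0, 25 mM NaCl in 2.5 °C steps up to 60 °C and normalised to pre-quench Cy3 and control constructs. Four replicates were combined by inverse-variance weighting, and fitted temperatures were raised by 9.35 °C to match UV melts.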

[2] = folding enthalpy; higher = less favourable; fluorescence melt of hairpins on a sequencing array, two-state fit; conditions: sodium 0.088 M
Summary of the method: as §1

Sequence	Tm [1] [°C]	folding enthalpy [2] [kcal/mol]
GCATAGCGAAAGCTAGGC ((.((((....)))).))	67	-27.1
GCATAGCGAAAGCTCAGC ((..(((....)))..))	30.6	-14.3
GCATAGCGAAAGCTCCGC ((..(((....)))..))	32.6	-8.77
GCATAGCGAAAGCTTAGC ((..(((....)))..))	41.6	-16.2
GCATAGCGAAAGCTTGC (((.(((....))))))	54.3	-22.5
GCATAGCGAAAGCTTGGC ((..(((....)))..))	41.9	-18.6
GCATAGGGAAACCCATGC ((((.((....)).))))	45.5	-29.9
GCATAGGGAAACCTATAC (.(((((....))))).)	27.8	-14.4
GCATAGGGAAACTTATGC (((((.(....).)))))	41.6	-29.2
GCATAGTCGAAAGACTGC (((..(((....))))))	43.1	-15.2
GCATATGGAAACATATGC (((((((....)))))))	56.3	-41.6
GCATCACGAAAGTGCTGC (((.(((....))).)))	52.4	-44
GCATCACGAAAGTGTGC (((.(((....))))))	56	-39.2
GCATCAGGAAACCGATGC (((((.(....).)))))	50	-33.4
GCATCAGGAAACTGATAC (.(((((....))))).)	34.2	-18.7
GCATCAGGAAACTGATGC (((((((....)))))))	67.1	-46.9
GCATCCGAAAGGAATTGC ((((((....)))..)))	36.9	-20.2
GCATCCGAAAGGACATGC ((((((....)))..)))	43.3	-23.1
GCATCCGAAAGGAGTGC ((((((....))).)))	51.2	-22.5

Sequence	Tm [1] [°C]	folding enthalpy [2] [kcal/mol]
GCATCCGAAAGGATGTGC ((((((....)))..)))	60.5	-18.9
GCATCCGGAAACGGACAC (..((((....))))..)	21.6	-12.7
GCATCGAAAGATGC (((((....)))))	69.2	-31.8
GCATCGCGAAAGCAAGGC ((.(.((....)).).))	39.6	-12.7
GCATCGCGAAAGCACTGC (((..((....))..)))	38.5	-14.7
GCATCGCGAAAGCCATGC ((((.((....)).))))	56.3	-35.7
GCATCGCGAAAGCCTTGC (((..((....))..)))	38.3	-16.7
GCATCGCGAAAGCGCGGC ((..(((....)))..))	44.7	-14.8
GCATCGCGAAAGCGGCGC ((..(((....)))..))	57.3	-21.2
GCATCGCGAAAGCGTCGC ((..(((....)))..))	42.1	-11.5
GCATCGCGAAAGCTCTGC (((..((....))..)))	36.8	-15.9
GCATCGGCGAAAGCCTGC (((..(((....))))))	39.8	-15.2
GCATCGGGAAACCGACAC (..((((....))))..)	25.8	-11.9
GCATCGGGAAACTGGTGC (((.(.(....).).)))	42.7	-29
GCATCTGGAAACAAATGC ((((.((....)).))))	32.6	-21.8
GCATCTGGAAACAGACGC ((.((((....)))).))	44.2	-33
GCATCTGGAAACAGATAC (.(((((....))))).)	36.3	-16.8
GCATCTGGAAACAGGTGC (((.(((....))).)))	52.2	-40.5
